Data taken from the M2OR odorant receptor database.
Residue numbers refer to the chain shown, from its start.

Experiments:
Details in all cases: stereoisomer not certain
OR6C65 (Homo sapiens) = molecular target: T1, OR6C65 (Homo sapiens) (UniProt A6NJZ3)
T1 sequence (whole entry): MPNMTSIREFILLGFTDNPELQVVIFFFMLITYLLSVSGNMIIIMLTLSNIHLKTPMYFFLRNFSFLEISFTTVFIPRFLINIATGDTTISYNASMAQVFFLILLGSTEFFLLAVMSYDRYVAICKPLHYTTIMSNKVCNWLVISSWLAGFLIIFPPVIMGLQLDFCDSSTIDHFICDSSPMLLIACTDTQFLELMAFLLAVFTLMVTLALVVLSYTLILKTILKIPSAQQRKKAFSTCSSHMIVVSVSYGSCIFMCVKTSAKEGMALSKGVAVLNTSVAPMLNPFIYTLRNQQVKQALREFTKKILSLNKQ
Procedure, shortened: (§1)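 Whether a receptor–molecule pair is responsive (active) rests on the original authors' judgment that its measured signal was statistically different from baseline. Pairs without that judgment are non-responsive (inactive). Sources used varied assay methods, commonly transient luciferase assays in mammalian cell lines.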

OR6C68 (Homo sapiens) = molecular target: T2, OR6C68 (Homo sapiens) (UniProt A6NDL8)
T2 sequence (whole entry): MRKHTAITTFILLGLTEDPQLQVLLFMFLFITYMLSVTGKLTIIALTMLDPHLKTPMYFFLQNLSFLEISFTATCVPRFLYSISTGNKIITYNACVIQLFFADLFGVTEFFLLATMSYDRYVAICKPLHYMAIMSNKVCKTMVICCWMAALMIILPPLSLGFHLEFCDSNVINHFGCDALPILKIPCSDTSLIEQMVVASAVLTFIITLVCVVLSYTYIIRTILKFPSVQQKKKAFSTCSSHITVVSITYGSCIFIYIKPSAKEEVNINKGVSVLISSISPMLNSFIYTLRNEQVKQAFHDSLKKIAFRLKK
Procedure, shortened: as §1

OR6C70 (Homo sapiens) = molecular target: T3, OR6C70 (Homo sapiens) (UniProt A6NIJ9)
T3 sequence (whole entry): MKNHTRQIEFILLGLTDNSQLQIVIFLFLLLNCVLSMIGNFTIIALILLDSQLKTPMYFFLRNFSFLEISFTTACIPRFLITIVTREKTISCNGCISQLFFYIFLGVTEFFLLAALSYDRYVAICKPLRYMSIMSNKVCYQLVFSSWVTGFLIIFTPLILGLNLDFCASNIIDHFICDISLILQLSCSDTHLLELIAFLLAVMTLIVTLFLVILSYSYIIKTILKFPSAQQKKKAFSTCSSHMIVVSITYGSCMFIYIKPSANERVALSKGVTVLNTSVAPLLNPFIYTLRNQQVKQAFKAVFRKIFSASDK
Procedure, shortened: as §1

OR6C74 (Homo sapiens) = molecular target: T4, OR6C74 (Homo sapiens) (UniProt A6NCV1)
T4 sequence (whole entry): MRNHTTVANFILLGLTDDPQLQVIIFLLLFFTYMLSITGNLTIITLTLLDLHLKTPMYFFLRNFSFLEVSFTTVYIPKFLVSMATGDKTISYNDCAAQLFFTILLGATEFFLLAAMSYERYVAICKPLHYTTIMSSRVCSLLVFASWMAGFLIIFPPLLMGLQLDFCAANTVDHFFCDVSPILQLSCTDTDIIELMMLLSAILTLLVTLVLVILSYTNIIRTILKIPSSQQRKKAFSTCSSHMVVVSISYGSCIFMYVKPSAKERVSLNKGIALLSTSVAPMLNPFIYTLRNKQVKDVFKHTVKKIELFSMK
Procedure, shortened: as §1

OR6C75 (Homo sapiens) = molecular target: T5, OR6C75 (Homo sapiens) (UniProt A6NL08)
T5 sequence (whole entry): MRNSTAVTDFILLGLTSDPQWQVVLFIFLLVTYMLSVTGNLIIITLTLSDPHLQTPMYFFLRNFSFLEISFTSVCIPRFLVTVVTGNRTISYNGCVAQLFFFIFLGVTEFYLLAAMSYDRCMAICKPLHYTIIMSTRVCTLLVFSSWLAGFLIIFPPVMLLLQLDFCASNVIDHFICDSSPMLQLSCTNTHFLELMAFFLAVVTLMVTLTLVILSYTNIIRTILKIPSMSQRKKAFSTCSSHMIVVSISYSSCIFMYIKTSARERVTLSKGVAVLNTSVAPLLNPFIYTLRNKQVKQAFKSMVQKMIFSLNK
Procedure, shortened: as §1

OR6C76 (Homo sapiens) = molecular target: T6, OR6C76 (Homo sapiens) (UniProt A6NM76)
T6 sequence (whole entry): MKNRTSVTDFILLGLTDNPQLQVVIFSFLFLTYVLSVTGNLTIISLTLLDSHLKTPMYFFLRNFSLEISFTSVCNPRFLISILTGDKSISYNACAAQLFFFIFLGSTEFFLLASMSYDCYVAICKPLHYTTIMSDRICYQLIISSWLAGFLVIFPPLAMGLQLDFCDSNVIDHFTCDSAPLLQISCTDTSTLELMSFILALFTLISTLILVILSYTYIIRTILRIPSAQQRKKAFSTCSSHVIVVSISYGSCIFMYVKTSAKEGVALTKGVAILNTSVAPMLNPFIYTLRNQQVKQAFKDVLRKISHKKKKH
Procedure, shortened: as §1

OR6F1 (Homo sapiens) = molecular target: T7, OR6F1 (Homo sapiens) (UniProt Q8NGZ6)
T7 sequence (whole entry): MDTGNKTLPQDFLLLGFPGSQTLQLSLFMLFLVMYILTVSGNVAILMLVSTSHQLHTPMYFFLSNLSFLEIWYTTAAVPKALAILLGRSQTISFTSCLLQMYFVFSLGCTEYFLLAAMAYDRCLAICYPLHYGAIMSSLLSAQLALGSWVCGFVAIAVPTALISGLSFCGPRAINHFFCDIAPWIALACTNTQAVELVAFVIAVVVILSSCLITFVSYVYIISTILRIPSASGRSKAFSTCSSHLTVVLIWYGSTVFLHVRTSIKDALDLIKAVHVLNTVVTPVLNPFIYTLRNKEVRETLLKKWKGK
Procedure, shortened: as §1

OR6J1 (Homo sapiens) [1] = molecular target: T8, OR6J1 (Homo sapiens) (UniProt Q8NGC5)
T8 sequence (whole entry): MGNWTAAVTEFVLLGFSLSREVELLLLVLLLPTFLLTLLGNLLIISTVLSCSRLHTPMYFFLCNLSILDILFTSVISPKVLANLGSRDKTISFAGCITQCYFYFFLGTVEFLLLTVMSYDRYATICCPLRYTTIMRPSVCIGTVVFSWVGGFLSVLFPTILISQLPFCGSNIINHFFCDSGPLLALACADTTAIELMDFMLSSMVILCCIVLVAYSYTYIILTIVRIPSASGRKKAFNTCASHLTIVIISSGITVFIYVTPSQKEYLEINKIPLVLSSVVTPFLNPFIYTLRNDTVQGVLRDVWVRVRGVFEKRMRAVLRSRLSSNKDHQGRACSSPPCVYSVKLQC
Procedure, shortened: as §1

OR6K2 (Homo sapiens) = molecular target: T9, OR6K2 (Homo sapiens) (UniProt Q8NGY2)
T9 sequence (whole entry): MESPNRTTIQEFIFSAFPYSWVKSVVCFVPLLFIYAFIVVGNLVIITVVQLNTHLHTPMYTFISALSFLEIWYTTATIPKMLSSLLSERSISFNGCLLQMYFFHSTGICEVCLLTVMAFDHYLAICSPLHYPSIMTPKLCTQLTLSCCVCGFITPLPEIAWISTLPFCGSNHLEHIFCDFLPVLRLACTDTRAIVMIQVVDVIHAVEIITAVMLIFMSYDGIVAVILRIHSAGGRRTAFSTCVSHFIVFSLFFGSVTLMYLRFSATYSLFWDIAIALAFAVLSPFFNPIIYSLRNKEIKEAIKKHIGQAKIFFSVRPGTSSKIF
Procedure, shortened: as §1

OR6K3 = test system: T10, OR6K3
T10 sequence (whole entry): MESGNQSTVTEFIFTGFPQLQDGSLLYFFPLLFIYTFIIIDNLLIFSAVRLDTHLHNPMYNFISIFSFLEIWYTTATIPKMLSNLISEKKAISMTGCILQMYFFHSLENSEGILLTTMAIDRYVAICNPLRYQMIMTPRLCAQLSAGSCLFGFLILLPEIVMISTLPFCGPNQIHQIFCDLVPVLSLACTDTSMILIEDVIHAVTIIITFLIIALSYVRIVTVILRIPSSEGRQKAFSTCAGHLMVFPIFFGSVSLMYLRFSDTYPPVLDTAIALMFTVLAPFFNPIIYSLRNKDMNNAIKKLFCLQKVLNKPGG
Procedure, shortened: as §1

OR6K6 (Homo sapiens) = molecular target: T11, OR6K6 (Homo sapiens) (UniProt Q8NGW6)
T11 sequence (whole entry): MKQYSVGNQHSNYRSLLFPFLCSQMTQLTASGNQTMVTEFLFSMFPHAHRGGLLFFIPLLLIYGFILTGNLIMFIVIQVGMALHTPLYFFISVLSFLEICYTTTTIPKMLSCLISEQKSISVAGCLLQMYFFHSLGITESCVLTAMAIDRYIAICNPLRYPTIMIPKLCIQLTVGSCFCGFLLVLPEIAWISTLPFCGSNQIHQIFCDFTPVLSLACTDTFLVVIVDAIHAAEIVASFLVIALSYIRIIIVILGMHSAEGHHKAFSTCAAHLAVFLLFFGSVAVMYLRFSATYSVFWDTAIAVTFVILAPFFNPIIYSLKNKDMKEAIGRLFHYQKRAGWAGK
Procedure, shortened: as §1

OR6M1 (Homo sapiens) = molecular target: T12, OR6M1 (Homo sapiens) (UniProt Q8NGM8)
T12 sequence (whole entry): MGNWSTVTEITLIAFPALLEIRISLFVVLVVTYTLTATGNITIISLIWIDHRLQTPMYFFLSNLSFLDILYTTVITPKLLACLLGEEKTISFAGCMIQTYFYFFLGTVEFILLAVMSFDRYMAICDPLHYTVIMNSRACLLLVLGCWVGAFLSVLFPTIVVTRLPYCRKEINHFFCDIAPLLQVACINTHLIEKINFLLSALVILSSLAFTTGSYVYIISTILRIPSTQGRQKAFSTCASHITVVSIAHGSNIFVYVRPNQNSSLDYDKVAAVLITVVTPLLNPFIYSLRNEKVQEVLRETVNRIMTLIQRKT
Procedure, shortened: as §1

OR6M1 R224C = test system: T13, OR6M1 R224C
T13 sequence (whole entry): T12 sequence (whole entry) with R224C
Procedure, shortened: as §1

OR6M1 T276K = test system: T14, OR6M1 T276K
T14 sequence (whole entry): T12 sequence (whole entry) with T276K
Procedure, shortened: as §1

OR6N1 (Homo sapiens) = molecular target: T15, OR6N1 (Homo sapiens) (UniProt Q8NGY5)
T15 sequence (whole entry): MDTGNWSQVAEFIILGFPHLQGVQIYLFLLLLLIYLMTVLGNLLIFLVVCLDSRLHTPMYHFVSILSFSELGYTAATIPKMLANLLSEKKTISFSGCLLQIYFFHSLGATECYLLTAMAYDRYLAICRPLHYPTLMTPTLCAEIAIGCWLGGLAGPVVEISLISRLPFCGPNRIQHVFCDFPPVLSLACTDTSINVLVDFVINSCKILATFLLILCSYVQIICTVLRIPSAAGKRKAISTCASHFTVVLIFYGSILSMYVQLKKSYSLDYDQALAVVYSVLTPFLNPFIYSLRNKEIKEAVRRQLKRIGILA
Procedure, shortened: as §1

OR6N2 (Homo sapiens) = molecular target: T16, OR6N2 (Homo sapiens) (UniProt Q8NGY6)
T16 sequence (whole entry): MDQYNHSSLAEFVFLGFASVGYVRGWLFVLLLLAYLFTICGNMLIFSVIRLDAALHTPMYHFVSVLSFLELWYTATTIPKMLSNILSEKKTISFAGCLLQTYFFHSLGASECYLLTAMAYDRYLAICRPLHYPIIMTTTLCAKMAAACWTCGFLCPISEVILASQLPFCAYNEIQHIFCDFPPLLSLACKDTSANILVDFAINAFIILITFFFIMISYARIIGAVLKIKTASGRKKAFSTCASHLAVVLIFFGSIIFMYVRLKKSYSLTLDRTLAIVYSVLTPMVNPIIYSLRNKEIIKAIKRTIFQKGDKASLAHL
Procedure, shortened: as §1

OR6P1 (Homo sapiens) = molecular target: T17, OR6P1 (Homo sapiens) (UniProt Q8NGX9)
T17 sequence (whole entry): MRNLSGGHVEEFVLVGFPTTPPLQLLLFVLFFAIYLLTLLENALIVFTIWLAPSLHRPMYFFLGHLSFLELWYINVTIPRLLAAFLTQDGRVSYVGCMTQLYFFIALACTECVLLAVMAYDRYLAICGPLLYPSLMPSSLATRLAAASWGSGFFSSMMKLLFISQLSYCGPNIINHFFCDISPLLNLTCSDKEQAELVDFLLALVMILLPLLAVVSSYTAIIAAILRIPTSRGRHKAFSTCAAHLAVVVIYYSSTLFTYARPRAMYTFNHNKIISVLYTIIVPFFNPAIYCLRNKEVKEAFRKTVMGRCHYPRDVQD
Procedure, shortened: as §1

OR6Q1 (Homo sapiens) = molecular target: T18, OR6Q1 (Homo sapiens) (UniProt Q8NGQ2)
T18 sequence (whole entry): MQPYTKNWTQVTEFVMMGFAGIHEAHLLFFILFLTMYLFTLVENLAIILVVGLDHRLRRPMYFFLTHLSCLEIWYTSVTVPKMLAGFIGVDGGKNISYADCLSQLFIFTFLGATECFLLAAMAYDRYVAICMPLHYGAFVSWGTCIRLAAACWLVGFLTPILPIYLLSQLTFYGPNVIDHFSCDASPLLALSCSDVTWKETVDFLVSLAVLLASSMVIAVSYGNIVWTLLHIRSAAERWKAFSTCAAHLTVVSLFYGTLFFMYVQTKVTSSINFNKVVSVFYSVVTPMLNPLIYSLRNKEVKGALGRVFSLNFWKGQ
Procedure, shortened: as §1

OR6J1 (Homo sapiens) [2] = molecular target: T19, OR6J1 (Homo sapiens) (UniProt Q8NGC5); remark: listed apart in the source
T19 sequence (whole entry): T8 sequence (whole entry) with S250P
Procedure, shortened: as §1

OR6K3 (Homo sapiens) = molecular target: T20, OR6K3 (Homo sapiens) (UniProt Q8NGY3)
T20 sequence (whole entry): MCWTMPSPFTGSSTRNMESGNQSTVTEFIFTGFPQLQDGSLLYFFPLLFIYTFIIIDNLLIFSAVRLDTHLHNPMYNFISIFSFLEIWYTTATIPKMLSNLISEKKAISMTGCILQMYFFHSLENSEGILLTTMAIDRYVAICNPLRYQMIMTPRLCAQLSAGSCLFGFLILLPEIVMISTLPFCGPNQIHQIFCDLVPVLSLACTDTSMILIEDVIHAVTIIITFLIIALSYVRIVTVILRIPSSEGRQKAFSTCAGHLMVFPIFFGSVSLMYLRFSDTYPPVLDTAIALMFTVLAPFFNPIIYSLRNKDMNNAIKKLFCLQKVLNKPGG
Procedure, shortened: as §1

Measured: odorant receptor agonist call;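 also: active if original authors judged signal statistically different from baseline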

CC1=NC(C)C(C)S1 (centres undefined)
not listed: OR6J1 (Homo sapiens) [2] | OR6K3 (Homo sapiens)
inactive: all other assays above

CC(=O)c1c(C)c([N+](=O)[O-])c(C(C)(C)C)c([N+](=O)[O-])c1C
not listed: OR6J1 (Homo sapiens) [1] | OR6K3 | OR6M1 R224C | OR6M1 T276K
inactive: all other assays above
